Like-named read-outs stand apart in the source and are kept apart here. Marks after values point to notes of the source that are not given here.
Tests used:
[1] = cited from earlier work
[2] = assay type: in vivo, Sprague Dawley rats; conditions: for AUC: 0 to 48 h; for AUC / Cmax / T1/2 / Tmax / half-life: plasma after intragastric ginsenoside Rb1 100 mg/kg, mean ± SE; for AUC increase compared with the control group: after intragastric ginsenoside Rb1 100 mg/kg
Procedure, shortened: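 Male SD rats (200 ± 20 g, n = 8/group) were gavaged daily for two weeks with prebiotic fibre at 1.0 g/d/rat, or sterile water (10 ml/kg). After an overnight fast, test compound was given intragastrically at 100 mg/kg. Ophthalmic plexus blood was drawn at 0.25–48 h. Plasma was acetone-precipitated with a saikosaponin A internal standard and run on positive-mode UPLC-ESI-QqQ-MS/MS. AUC0–48h came from non-compartmental analysis, mean ± SE, ANOVA/Bonferroni.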

intestinal microflora = conditions: after colimycin 20 mg/kg/day; decreased from 22.1 ± 1.2%; cited from earlier work
[3] = FOS group (1.0 g/d/rat, two weeks)
[4] = Fibersol-2 group (1.0 g/d/rat, two weeks)
[5] = GOS group (1.0 g/d/rat, two weeks)
[6] = Sprague-Dawley, rat, plasma, po, 100 mg/kg, Cmax, FOS group (1.0 g/d/rat, two weeks)
[7] = Sprague-Dawley, rat, plasma, po, 100 mg/kg, Cmax, Fibersol-2 group (1.0 g/d/rat, two weeks)
[8] = Sprague-Dawley, rat, plasma, po, 100 mg/kg, Cmax, GOS group (1.0 g/d/rat, two weeks)
[9] = Sprague-Dawley, rat, plasma, po, 100 mg/kg, T1/2, FOS group (1.0 g/d/rat, two weeks)
[10] = Sprague-Dawley, rat, plasma, po, 100 mg/kg, T1/2, Fibersol-2 group (1.0 g/d/rat, two weeks)
[11] = Sprague-Dawley, rat, plasma, po, 100 mg/kg, T1/2, GOS group (1.0 g/d/rat, two weeks)
[12] = Sprague-Dawley, rat, plasma, po, 100 mg/kg, Tmax, FOS group (1.0 g/d/rat, two weeks)
[13] = Sprague-Dawley, rat, plasma, po, 100 mg/kg, Tmax, Fibersol-2 group (1.0 g/d/rat, two weeks)
[14] = Sprague-Dawley, rat, plasma, po, 100 mg/kg, Tmax, GOS group (1.0 g/d/rat, two weeks)

AUC [2, 3] | AUC [2, 4] | AUC [2, 5] | AUC increase compared with the control group ([2]; GOS intervention) [times] | AUC increase compared with the control group ([2]; fibersol-2 intervention) [times] | AUC increase compared with the control group ([2]; FOS intervention) [times] | Cmax [2, 6] [µg/mL] | Cmax [2, 7] [µg/mL] | Cmax [2, 8] [µg/mL] | half-life [2, 9] [h] | half-life [2, 10] [h] | half-life [2, 11] [h] | Tmax [2, 12] [h] | Tmax [2, 13] [h] | Tmax [2, 14] [h] | Compound | oral bioavailability [1] | further results
1056.88 ± 173.22^ab ng/ml∗h | 1251.99 ± 740.67^b ng/ml∗h | 1434.71 ± 415.30^b ng/ml∗h | 2.42 | 2.11 |  |  |  |  |  |  |  |  |  |  | CC(C)=CCC[C@](C)(O[C@@H]1O[C@H](CO)[C@@H](O)[C@H](O)[C@H]1O)[C@H]1CC[C@]2(C)[C@@H]1[C@H](O)C[C@@H]1[C@@]3(C)CC[C@H](O)C(C)(C)[C@@H]3CC[C@]12C [CK, 20-O-β-D-glucopyranosyl-20(S)-protopanaxadiol] | 1.8–35.0% | Cmax [2, 3]: 42.94 ± 12.08^a ng/ml; T1/2 [2, 3]: 92.12 ± 158.19^a h; Tmax [2, 3]: 24.80 ± 15.60^b h; Cmax [2, 4]: 53.38 ± 25.17^a ng/ml; T1/2 [2, 4]: 50.86 ± 65.79^a h; Tmax [2, 4]: 29.00 ± 19.72^b h; Cmax [2, 5]: 57.46 ± 7.17^a ng/ml; T1/2 [2, 5]: 77.35 ± 129.14^a h; Tmax [2, 5]: 15.30 ± 11.98^ab h
200.38 ± 41.50^b ng/ml∗h | 153.78 ± 36.00^ab ng/ml∗h | 121.97 ± 29.35^a ng/ml∗h |  |  | 1.94 | 0.0152 ± 0.00249 | 0.0353 ± 0.0183 | 0.0114 ± 0.00344 | 23.2 ± 37.8 | 2.67 ± 0.95 | 4.52 ± 3.73 | 8 ± 1.41 | 6.8 ± 1.09 | 7.6 ± 1.67 | CC(C)=CCC[C@](C)(O[C@@H]1O[C@H](CO)[C@@H](O)[C@H](O)[C@H]1O)[C@H]1CC[C@]2(C)[C@@H]1[C@H](O)C[C@@H]1[C@@]3(C)CC[C@H](O[C@@H]4O[C@H](CO)[C@@H](O)[C@H](O)[C@H]4O)C(C)(C)[C@@H]3CC[C@]12C [F2, ginsenoside F2] |  | 
34494.77 ± 8770.73^bc ng/ml∗h | 42110.46 ± 6452.33^c ng/ml∗h | 30813.79 ± 3334.99^b ng/ml∗h | 2.25 | 3.07 | 2.52 | 1.53 ± 0.343 | 3.88 ± 2.37 | 1.21 ± 0.126 | 19.4 ± 4.44 | 24.2 ± 4.81 | 19.7 ± 2.06 | 6.3 ± 2.82 | 1 ± 1.12 | 3.2 ± 3.55 | CC(C)=CCC[C@](C)(O[C@@H]1O[C@H](CO[C@@H]2O[C@H](CO)[C@@H](O)[C@H](O)[C@H]2O)[C@@H](O)[C@H](O)[C@H]1O)[C@H]1CC[C@]2(C)[C@@H]1[C@H](O)C[C@@H]1[C@@]3(C)CC[C@H](O[C@@H]4O[C@H](CO)[C@@H](O)[C@H](O)[C@H]4O[C@@H]4O[C@H](CO)[C@@H](O)[C@H](O)[C@H]4O)C(C)(C)[C@@H]3CC[C@]12C [Rb1, ginsenoside Rb1] | 0.28–1.18% | 
1616.98 ± 321.59^b ng/ml∗h | 1754.98 ± 335.76^b ng/ml∗h | 1479.93 ± 381.35^b ng/ml∗h | 1.74 | 2.06 | 1.91 | 0.11 ± 0.0251 | 0.145 ± 0.0672 | 0.156 ± 0.039 | 15.2 ± 5.17 | 10.3 ± 3.79 | 18.6 ± 18 | 7.6 ± 0.89 | 7.6 ± 1.67 | 6.4 ± 0.89 | CC(C)=CCC[C@](C)(O[C@@H]1O[C@H](CO)[C@@H](O)[C@H](O)[C@H]1O)[C@H]1CC[C@]2(C)[C@@H]1[C@H](O)C[C@@H]1[C@@]3(C)CC[C@H](O[C@@H]4O[C@H](CO)[C@@H](O)[C@H](O)[C@H]4O[C@@H]4O[C@H](CO)[C@@H](O)[C@H](O)[C@H]4O)C(C)(C)[C@@H]3CC[C@]12C [Rd, ginsenoside Rd] |  | 
 |  |  |  |  |  |  |  |  |  |  |  |  |  |  | colimycin |  | ginsenoside Rb1-hydrolysing activity by intestinal microflora (intestinal microflora): 4.7 ± 2.7%

— PMC8020290 (Journal of Ginseng Research, 2020)
